Results from PubChem BioAssay AID463104 (Sanford-Burnham Center for Chemical Genomics, 2010).
Hit rate of the full screen: of about 330,000 compounds, about 1,100 (0.33%) were called active. Many of the other results were omitted from the sample, so actives are more common in it than they were. Unmarked numbers belong to inactive results.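 The calls were made as follows: active = versus positive control, 20 µM dose yields 30% or more activation; inactive = the rest.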

Assay: activators of adaptive XBP1 UPR arm, primary screen, cell-based, CHO-XBP1 luciferase reporter, luminescence, uHTS (AID 463104);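 also: 100% = tunicamycin at 10 µg/mL and 0% = DMSO only wells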
Details: IRE1-XBP1 UPR activation, at 20 µM, active compounds read high, percent of tunicamycin response, DMSO as zero
Outline: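 assay system = CHO-XBP1 luciferase reporter cells | amount = 1000 cells/well | buffer or medium = F12 plus 10% FBS | compound dosing = single point, 20 µM final compound, 1% DMSO | incubation = 16-18 h cell attachment at 37 °C, then 6 h compound exposure | detection = Steady-Glo luminescence read | controls = tunicamycin 10 µg/mL and vehicle-only wells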

Structure (SMILES)	activation
COC(=O)c1sccc1NC(=O)COc1ccc(Cl)cc1	-0.33%
CC1(C)Cc2ccccc2-c2nc(CN3CCOCC3)[nH]c(=O)c21	2.37%
COc1cc(N=Cc2c(O)c3ccccc3oc2=O)c(OC)cc1Cl	-0.88%
Cc1ccc(SC(=O)COc2ccc(C)c(C)c2)cc1	65.8% (active)
O=C(COC(=O)/C=C/c1cn(-c2ccccc2)nc1-c1cccnc1)Nc1ccc(Cl)cc1Cl	43.9% (active)
CC(=O)C1(C)N(O)C(C)(C)C(c2cccs2)=[N+]1[O-] (centres undefined)	-1.47%
CCN(CC)C(=O)CSC1c2ccccc2C(=O)N1c1ccccc1 (centres undefined)	0.81%
CN(C)CCCN(C(=O)c1ccc(S(=O)(=O)N2CCCc3ccccc32)cc1)c1nc2ccc(F)cc2s1	20.8%
CCN(CC)CCn1c(/N=C/c2cc(Br)ccc2O)nc2ccccc21	-2.54%
COc1cccc(NC(=O)C(Sc2nnnn2C)c2ccccc2)c1 (centres undefined)	-3.49%
CCOC(=O)C(C)n1cnc2c(nnn2-c2cccc(OC)c2)c1=O (centres undefined)	-2.11%
CC(=O)c1ccc(Oc2cc(C)nc(-n3nc(C)cc3C)n2)cc1	16.4%
C=CCNc1nc(N)c([N+](=O)[O-])c(NC2CCCCC2)n1	32% (active)
Cc1nc2c(ncn2-c2ccccc2)c(=O)n1NC(=O)CN1CCCC1	0.65%
CC(C)=CCCC1(C)C=Cc2c(ccc3c2[nH]c2cc(O)c(C)cc23)O1 (centres undefined)	46.1% (active)
Cc1cc2c(C)nc(N/N=C/c3ccccc3)nc2o1	4.19%
COc1ccc(S(=O)(=O)NCCc2cc3ccc(C)c(C)c3[nH]c2=O)cc1	-3.05%
Cc1noc(C)c1CSCC(=O)N(CCC(C)C)c1c(N)n(Cc2ccccc2)c(=O)[nH]c1=O	-4.01%
O=C(N/C(=C/c1ccc(Cl)cc1)C(=O)N1CCCCC1)c1ccco1	-3.57%
Nc1ccc(S(=O)(=O)Nc2nccc(/C=C/c3ccc(Br)s3)n2)cc1	-1.07%
CCOC(=O)COn1c(=O)c(-c2ccc(OCC)cc2)[n+]([O-])c2ccccc21	0.06%
Nc1nc(CC(=O)CSc2ccc(Cl)cc2)nc(Nc2ccc(F)cc2)n1	75% (active)
CC1CCN(Cc2nc3c(c(=O)n(C)c(=O)n3C)n2CCc2ccccc2)CC1	-0.91%

Structure (SMILES)	activation
O=C(NCc1ccc(Cl)cc1)C(=O)NCC1CCCN1S(=O)(=O)c1cccs1 (centres undefined)	-4.11%
CCOC(=O)/C=c1\s/c(=C\c2ccc(C#N)cc2)c(=O)n1CC(=O)Nc1cccc(C)c1C	217% (active)
COc1cc(NC(=O)c2[nH]cnc2C(N)=O)cc(C(=O)Nc2cccc(C(F)(F)F)c2)c1	-2.27%
COCCN1C(=O)N[C@@H](CCc2ccccc2)[C@H](C(C)=O)[C@H]1C	0.9%
CC(C)N(C(=O)[C@H]1C[C@H](CC(=O)NCCC2=CCCCC2)C(=O)N2CCc3c([nH]c4cc(CCC(=O)N(C)C)ccc34)[C@]12C)C(C)C	-2.39%
Cc1ccc(S(=O)(=O)N(CC(=O)N/N=C/c2ccc(F)cc2)c2cccc3cccnc23)cc1	44.4% (active)
N#Cc1cc([N+](=O)[O-])ccc1Oc1cccc(/C=N/NC(=O)c2ccc(Cl)cc2)c1	-0.61%
CN(C)CCCN(C(=O)c1ccc(S(=O)(=O)N2CCCCCC2)cc1)c1nc2ccc(Br)cc2s1	46.6% (active)
CSc1ncc(Sc2ccccc2)c(C(=O)O)n1	-3.45%
Cc1ccc(CC2S/C(=C(/C#N)C(=O)N3CCOCC3)N(c3ccccc3)C2=O)cc1 (centres undefined)	-1.89%
COCCCNc1nc2c(-c3cccc(C)c3)nnn2c2ccc(Cl)cc12	26.4%
O=C(COC(=O)Cc1ccc(Br)cc1)Nc1c(F)c(F)c(F)c(F)c1F	0.94%
CCCCCC(=O)Nc1ccc(C(=O)N/N=C/c2ccc([N+](=O)[O-])cc2)cc1	82.5% (active)
CCOc1ccc2nc(Cl)c(C3CC(c4ccccc4)=NN3C(=O)c3cccs3)cc2c1 (centres undefined)	51.3% (active)
Cc1ccc(OCC(=O)Nc2ccc3oc(=O)ccc3c2)cc1C	-0.41%
Cc1ccc(S(=O)(=O)/N=C(/Nc2ccccn2)c2ccc(Cl)cc2)cc1	1.88%
COc1cc(NC(=O)c2cncc(-c3ccc(C#N)cc3)c2)cc(C(=O)Nc2cccc(C(F)(F)F)c2)c1	125% (active)
CC(C)Oc1ccc(S(=O)(=O)N2CCOCC2)cc1NC(=O)C1CSC2(C)CCC(=O)N12 (centres undefined)	-2.58%
Cc1ccc(CS(=O)(=O)CCC(=O)NCc2ccc(F)cc2)cc1	-1.62%
CCOC1CCCCC1NS(=O)(=O)c1ccc(Cl)cc1 (centres undefined)	-1.12%
COCCNC(=O)c1ccc2c(c1)ncn2-c1ccc(C)c(Cl)c1	-1.46%
Cc1ccc(NC(=O)c2ccc(Oc3ncccn3)cc2)cc1	0.13%
O=c1c(Cl)c(NCc2ccc(F)cc2Cl)cnn1C12CC3CC(CC(C3)C1)C2	-1.62%

Structure (SMILES)	activation
CCN(CC(=O)NCc1ccc(Cl)cc1)C(=O)CSc1ccccc1	-3.45%
CN(C)C(=O)CCc1ccc2c3c([nH]c2c1)[C@]1(CCc2ccccc2)[C@@H](C(=O)N2CCCCC2)C[C@H](CC(=O)NCCC2=CCCCC2)C(=O)N1CC3	37.8% (active)
CCOC(=O)N1CCC(O)(c2cc(C)c(C)cc2C)CC1	0.36%
Cc1cc(NC(=O)Nc2c[nH]c(=O)[nH]c2=O)ccc1Br	-0.89%
O=C(CCCCCn1c(=S)[nH]c2cc3c(cc2c1=O)OCO3)N1CCN(c2ccc(F)cc2)CC1	38.5% (active)
CCCc1nc2c(c(=O)c3ccccc3n2C)c(=O)n1C1CCCCCC1	32.4% (active)
CCOc1ccccc1C(=O)NC1CC2CCCC(C1)N2Cc1ccccc1 (centres undefined)	2.18%
CSc1nc2c(c(=O)[nH]1)C(c1cccc(Cl)c1Cl)CC(=O)N2 (centres undefined)	-1.96%
CC(=O)N1CCC(N(C(=O)Nc2ccc(Cl)cc2)C(C)C)CC1	2%
Cc1ccc(C(=O)N/C(=C/c2ccc(-c3cccc([N+](=O)[O-])c3)o2)C(=O)NCCCN(C)C)cc1	0.17%
CC(C)(C)c1cc(P(=O)(c2ccccc2)c2ccccc2)ccc1O	-1.41%
CC1(C)C=C2[C@H]3CC[C@@H]4[C@@]5(C)CCC(=O)C(C)(C)[C@@H]5CC[C@@]4(C)[C@]3(C)CC[C@@]2(C(=O)O)CC1	2.72%
O=C(NCC(=O)N1CCN(c2ncc(C(F)(F)F)cc2Cl)CC1)c1ccc(Br)o1	-1.88%
CCOC(=O)c1c(NC(=O)CCl)sc(C(=O)N(CC)CC)c1C	11.5%
CC(C)(C)OC(=O)C[C@@H]1C/C=C\C[C@@H](CC(=O)N[C@H](CO)Cc2ccccc2)C(=O)NC[C@@H](c2ccccc2)OC1=O	-1.85%
Cc1csc(NC(=O)C2CCCN2C(=O)OCC(C)C)n1 (centres undefined)	-2.24%
Cc1cccc(NC(=O)c2ccc(S(=O)(=O)N(C)c3ccccc3)cc2)n1	-2.2%
CC1CCCCC1NC(=O)CN1CCC(O)(c2ccc3c(c2)OCO3)CC1 (centres undefined)	-2.34%
O=C(Nc1ccc(S(=O)(=O)N2CCc3ccccc3C2)cc1)c1ccccc1	-1.11%
OCCNc1nc(Nc2ccc(Cl)c(Cl)c2)nc2ccccc12	46.6% (active)
Cc1ccc(NC(=O)c2cccs2)cc1S(=O)(=O)N(C)C	1.24%
CC12CN(NC(=O)c3ccc(Cl)cc3)C3(C#N)CC1CCC23C (centres undefined)	-2.37%
COCCNC(=S)c1ccc(OC)cc1	-1.99%

Structure (SMILES)	activation
CCCNC(=O)CCn1nc(-c2ccccc2)c2ccccc2c1=O	1.25%
Cc1cccc(C)c1NC(=O)C1(N(C(=O)c2ccccn2)c2ccc(O)cc2)CCCCC1	-2.28%
Nc1c(NCCc2ccccc2)c2ccccc2oc1=O	-1.1%
CC(C)c1nccn1S(=O)(=O)c1cc([N+](=O)[O-])ccc1Cl	0.9%
COC(=O)C1=C(O)/C(=C/c2ccc(OCC(=O)Nc3ccccc3)cc2)N=C1C	-5.1%
CS(=O)(=O)N(CC(=O)N/N=C/c1ccccn1)c1ccc(Oc2ccccc2)cc1	1.21%
COc1ncnc2c1N=C1CC(C)(C)CC(N)=C1S2	-0.91%
COc1ccc(-c2c(NC(=O)c3ccco3)oc3ccc(Cl)cc3c2=O)cc1	-2.76%
CCCCN(CC)C(=S)Nc1ccc2nc3n(c(=O)c2c1)CCCCC3	1.45%
Cc1ccc(Cc2cnc(NC(=O)/C(C#N)=C/c3ccc(-c4cccc([N+](=O)[O-])c4)o3)s2)cc1	131% (active)
CCC(C(=O)N1CCN(S(=O)(=O)c2sc(C(=O)O)c(C)c2C(=O)O)CC1)c1ccccc1 (centres undefined)	-0.89%
CCOC(=O)c1c(NC(=O)c2ccc(S(=O)(=O)N(C)CC3CCCO3)cc2)sc2c1CC(C)(C)NC2(C)C (centres undefined)	-6.05%
CN(c1cccc(NC(=O)c2ccc(CN3CCc4ccccc4C3)cc2)c1)S(C)(=O)=O	-1.68%
Cc1ccc(NC(=O)COc2ccc(/C=C3/NC(=O)NC3=O)cc2)cc1	-3.85%
COc1ccc(NC(=O)/C(C#N)=C\c2cc(OC)c(OCc3ccc(C(=O)O)cc3)cc2Br)cc1	-2.72%
O=C(Nc1nnc(-c2ccccc2F)s1)c1ccccc1F	4.27%
O=S(=O)(c1ccc(-c2ccno2)s1)N1CCCCC1	-1.02%
Cc1cccc(NC(=O)CN2CCN(C(=O)C3CCN(C(=O)/C=C/c4ccccc4)CC3)CC2)c1C	-2.16%
Cc1cc(NC(=O)CSc2nc3cc(Cl)ccc3c(=O)n2Cc2ccco2)no1	95.4% (active)
CCOC(=O)N1CCN(C(=O)c2n[nH]c(=O)c3ccccc23)CC1	-2.8%
